Laboratory results: publication PMC12325899 (Scientific Reports, 2025)

Assays:
MDCKII-BCRP cells = experiment: Reversal of BCRP-mediated resistance to SN-38; format: cell-based, canine; conditions: flavonol 5 µM; CC50 in MDCKII-BCRP comparable to mock cells
BCRP [1] = molecular target: T1, BCRP (Homo sapiens, UniProt Q9UNQ0); experiment: BCRP inhibition, prazosin accumulation assay in MDCKII-BCRP cells; conditions: for IC50: IC50 on BCRP activity, prazosin 5 µM, 20 min, MDCKII-BCRP; for inhibition at 20 min, 2 µM: human, pH 7.4
T1 sequence (Q9UNQ0 1-655): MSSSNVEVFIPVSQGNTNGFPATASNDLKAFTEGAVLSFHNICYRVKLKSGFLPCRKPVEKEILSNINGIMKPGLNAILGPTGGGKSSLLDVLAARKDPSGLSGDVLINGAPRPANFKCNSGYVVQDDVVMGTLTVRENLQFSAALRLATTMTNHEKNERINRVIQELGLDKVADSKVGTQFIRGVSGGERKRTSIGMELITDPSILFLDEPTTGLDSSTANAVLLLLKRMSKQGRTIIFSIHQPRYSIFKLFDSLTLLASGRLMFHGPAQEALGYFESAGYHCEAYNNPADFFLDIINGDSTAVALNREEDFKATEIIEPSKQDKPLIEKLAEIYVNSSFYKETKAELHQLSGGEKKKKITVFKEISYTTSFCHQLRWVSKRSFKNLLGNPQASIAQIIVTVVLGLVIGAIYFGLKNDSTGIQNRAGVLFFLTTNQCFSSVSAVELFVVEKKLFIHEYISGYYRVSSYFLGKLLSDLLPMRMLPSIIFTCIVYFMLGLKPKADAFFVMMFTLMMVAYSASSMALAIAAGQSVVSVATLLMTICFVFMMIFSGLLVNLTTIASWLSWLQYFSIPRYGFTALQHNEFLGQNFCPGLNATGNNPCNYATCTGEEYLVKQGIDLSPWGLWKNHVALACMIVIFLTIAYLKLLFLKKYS

BCRP [2] = molecular target: T2, BCRP (Rattus norvegicus, UniProt Q80W57); experiment: In vivo pharmacokinetic interaction with the BCRP substrate sulfasalazine; design: species or system Sprague-Dawley (SD) rats; conditions: rats; for increase of sulfasalazine AUClast versus sulfasalazine alone / increase of sulfasalazine Cmax versus sulfasalazine alone: flavonol 5 mg/kg co-administered with sulfasalazine 2 mg/kg oral; for half-life: male, Sprague-Dawley, rat, plasma, po, 2 mg/kg, t1/2 of sulfasalazine
T2 sequence (Q80W57 1-657): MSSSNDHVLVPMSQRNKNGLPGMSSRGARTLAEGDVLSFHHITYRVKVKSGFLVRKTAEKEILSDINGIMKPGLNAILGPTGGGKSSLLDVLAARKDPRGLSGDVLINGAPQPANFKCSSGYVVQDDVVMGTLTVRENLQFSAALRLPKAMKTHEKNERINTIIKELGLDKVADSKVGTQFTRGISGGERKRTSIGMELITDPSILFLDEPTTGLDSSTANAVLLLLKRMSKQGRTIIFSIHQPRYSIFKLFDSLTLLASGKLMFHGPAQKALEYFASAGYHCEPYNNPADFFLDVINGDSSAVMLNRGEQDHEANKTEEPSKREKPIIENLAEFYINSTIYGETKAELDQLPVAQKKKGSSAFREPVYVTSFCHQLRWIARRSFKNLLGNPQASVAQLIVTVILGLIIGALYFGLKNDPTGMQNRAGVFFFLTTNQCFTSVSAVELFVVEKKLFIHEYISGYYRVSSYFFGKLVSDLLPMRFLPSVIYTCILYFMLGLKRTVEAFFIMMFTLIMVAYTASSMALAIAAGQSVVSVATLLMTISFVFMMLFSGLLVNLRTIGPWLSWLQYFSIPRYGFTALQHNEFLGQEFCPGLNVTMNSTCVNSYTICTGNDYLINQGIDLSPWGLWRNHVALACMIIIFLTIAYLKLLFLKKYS
In short: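 Male SD rats (8 weeks, 250–270 g), acclimatized 1 week and fasted overnight with water, n = 5/group. Oral sulfasalazine 2 mg/kg alone or co-administered with test flavonol 5 mg/kg. Plasma was separated at 4 °C and sulfasalazine measured by LC-MS/MS after methanol precipitation with IS. Noncompartmental analysis: AUClast by trapezoidal rule, Cmax observed. Groups were compared with Student's t-test; mean ± SD.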

[3] = Plasma pharmacokinetics of the flavonols after oral co-administration; format: in vivo, Sprague-Dawley (SD) rats; conditions: male, Sprague-Dawley, rat, 5 mg/kg
In short: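 Fasted male SD rats (8 weeks, 250–270 g; n = 5) were dosed orally with test flavonol 5 mg/kg together with sulfasalazine 2 mg/kg. Flavonol in plasma was quantified by LC-MS/MS: methanol/IS protein precipitation, C18 gradient of ammonium formate and formic acid–acetonitrile. Noncompartmental parameters: AUClast by trapezoidal rule, AUCinf by extrapolation, Cmax/Tmax observed, t1/2 from terminal slope; mean ± SD.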

BCRP [4] = conditions: cited from earlier work
BCRP [5] = conditions: cited from earlier work; remark: listed apart in the source
BCRP [6] = conditions: amentoflavone 30 mg/kg co-administered with mitoxantrone, rats; cited from earlier work
BCRP [7] = conditions: read-out: IC50 for BCRP inhibition; cited from earlier work

O=c1c(O)c(-c2cccc(O)c2)oc2cc(O)ccc12 [compound 8, 3,7,3’-Trihydroxyflavone]
reversal of BCRP-mediated resistance to SN-38 (MDCKII-BCRP cells): almost completely reversed BCRP-mediated resistance to SN-38 | IC50 (BCRP [1]): < 5 µM

COc1ccc(-c2oc3ccccc3c(=O)c2OC)cc1 [compound no. 37, 3,4’-Dimethoxyflavone]
increase of sulfasalazine AUClast versus sulfasalazine alone (BCRP [2]): 1.79 fold | increase of sulfasalazine Cmax versus sulfasalazine alone (BCRP [2]): approximately 1.83 fold | AUC(0-t) [3]: 12.4 ± 5 ng·h/mL | Cmax [3]: 13.5 ± 8.8 ng/mL | half-life [3]: 0.54 ± 0.15 h

COc1ccc(-c2oc3cc(OC)c(OC)c(OC)c3c(=O)c2OC)cc1 [compound 53, 3,5,6,7,4’-Pentamethoxyflavone]
IC50 (BCRP [1]): < 5 µM

O=c1c(O)c(-c2ccc(O)c(O)c2)oc2cc(O)cc(O)c12 [compound no. 27, 3,5,7,3’,4’-Pentahydroxyflavone]
IC50 (BCRP [1]): < 5 µM | inhibition at 20 min, 2 µM (BCRP [1]): 45.9%

O=c1[nH]c(=O)c2c[nH]nc2[nH]1 [oxypurinol]
prolongation of half-life (BCRP [4]; individuals homozygous for the p.Q141K variant): 1.8 fold

COc1ccc(-c2oc3cc(O)cc(O)c3c(=O)c2OC)cc1O [compound 48, 5,7,3’-Trihydroxy-3,4’-dimethoxyflavone]
IC50 (BCRP [1]): < 5 µM

O=C(O)c1cc(/N=N/c2ccc(S(=O)(=O)Nc3ccccn3)cc2)ccc1O [Sulfasalazine, sulfasalazine, reference compound]
half-life (BCRP [2]; sulfasalazine 2 mg/kg oral + 3,4’-dimethoxyflavone 5 mg/kg): 1.76 ± 0.29 h | half-life (BCRP [2]; sulfasalazine 2 mg/kg oral + 3,6,3’,4’-tetramethoxyflavone 5 mg/kg): 2.34 ± 1.23 h

COc1ccc(-c2oc3cc(OC)c(OC)c(OC)c3c(=O)c2OC)cc1OC [compound no. 54, 3,5,6,7,3’,4’-Hexamethoxyflavone]
IC50 (BCRP [1]): < 5 µM | inhibition at 20 min, 2 µM (BCRP [1]): 52%

COc1ccc(-c2oc3cc(OC)c(O)c(OC)c3c(=O)c2OC)cc1O [compound 52, 6,3’-Dihydroxy-3,5,7,4’-tetramethoxyflavone]
IC50 (BCRP [1]): < 5 µM

O=c1c(O)c(-c2ccc(O)cc2O)oc2cc(O)cc(O)c12 [compound 31, 3,5,7,2’,4’-Pentahydroxyflavone]
IC50 (BCRP [1]): > 10 µM

Cc1c(O)cc(O)c2c(=O)c(O)c(-c3ccc(O)c(O)c3)oc12 [compound 32, 3,5,7,3’,4’-Pentahydroxy-8-methylflavone]
IC50 (BCRP [1]): < 5 µM

CC(C)c1nc(N(C)S(C)(=O)=O)nc(-c2ccc(F)cc2)c1/C=C/[C@@H](O)C[C@@H](O)CC(=O)O [rosuvastatin, reference compound]
increase in maximum plasma concentration (BCRP [4]; 421CA or 421AA genotypes versus 421CC wild-type homozygous genotype): 1.9 fold

COc1ccc2oc(-c3ccc(OC)c(OC)c3)c(OC)c(=O)c2c1 [compound no. 46, 3,6,3’,4’-Tetramethoxyflavone]
reversal of BCRP-mediated resistance to SN-38 (MDCKII-BCRP cells): almost completely reversed BCRP-mediated resistance to SN-38 | IC50 (BCRP [1]): < 5 µM | inhibition at 20 min, 2 µM (BCRP [1]): 49.9% | increase of sulfasalazine AUClast versus sulfasalazine alone (BCRP [2]): 1.74 fold | increase of sulfasalazine Cmax versus sulfasalazine alone (BCRP [2]): 2.02 fold | AUC(0-t) [3]: 22.3 ± 1.6 ng·h/mL | Cmax [3]: 13.3 ± 0.6 ng/mL | half-life [3]: 2.24 ± 0.17 h

COc1cc(-c2oc3cc(O)cc(O)c3c(=O)c2O)ccc1O [compound no. 29, 3,5,7,4’-Tetrahydroxy-3’-methoxyflavone]
inhibition at 20 min, 2 µM (BCRP [1]): 45.5%

COc1cc(Nc2ncc(F)c(Nc3ccc4c(n3)N(COP(=O)(O)O)C(=O)C(C)(C)O4)n2)cc(OC)c1OC [Fostamatinib]
increase of the plasma concentration of rosuvastatin (BCRP [5]): approximately two-fold

COc1ccc2c(=O)c(OC)c(-c3ccc(O)c(OC)c3)oc2c1 [compound no. 43, 4’-Hydroxy-3,7,3’-trimethoxyflavone]
reversal of BCRP-mediated resistance to SN-38 (MDCKII-BCRP cells): almost completely reversed BCRP-mediated resistance to SN-38 | IC50 (BCRP [1]): < 5 µM | inhibition at 20 min, 2 µM (BCRP [1]): 45.2%

COc1cc(O)c2c(=O)c(OC)c(-c3ccc(OC)c(OC)c3)oc2c1 [compound 50, 5-Hydroxy-3,7,3’,4’-tetramethoxyflavone]
reversal of BCRP-mediated resistance to SN-38 (MDCKII-BCRP cells): almost completely reversed BCRP-mediated resistance to SN-38 | IC50 (BCRP [1]): < 5 µM

COc1ccc2oc(-c3cccc(OC)c3OC)c(OC)c(=O)c2c1 [compound 47, 3,6,2’,3’-Tetramethoxyflavone]
IC50 (BCRP [1]): > 10 µM

O=c1cc(-c2ccc(O)c(-c3c(O)cc(O)c4c(=O)cc(-c5ccc(O)cc5)oc34)c2)oc2cc(O)cc(O)c12 [amentoflavone]
increase of the AUC of mitoxantrone (BCRP [6]): 1.23 fold | IC50 (BCRP [7]): ~4 µM

O=c1c(O)c(-c2ccccc2)oc2cc(O)ccc12 [compound no. 7, 3,7-Dihydroxyflavone]
IC50 (BCRP [1]): < 5 µM
